Compound activity from PubChem BioAssay.
MC4R ag barr = MC4R agonists recruiting beta-arrestin, primary screen, cell-based, luminescence, agonist arm of biased-ligand search. activation, % at 8.9 µM. U2OS MC4R beta-arrestin complementation; percent of melanotan II response, DMSO zero. hit rate 0.98% among 360,000;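 active = activation above a per-plate cutoff, the mean activation of sample wells on that plate plus 3 SD, cut at about 8% in these data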
MC4R antagonist = MC4R antagonists of cAMP signaling, primary screen, cell-based, TR-FRET, antagonist arm of biased-ligand search. Melanocortin receptor 4 (Homo sapiens), P32245. MC4R-expressing cells, MTII-stimulated cAMP, LANCE TR-FRET. inhibition, % at 6.5 µM. hit rate 0.48% among 360,000. AID 540295, 2011;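 active = inhibition above its plate's cutoff, the mean of tested wells on that plate plus 3 SD, cut at about 29% in these data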;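 note: 0% = Melanotan II alone and 100% = Melanotan II plus saturating MCL0020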
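Assay system: U2OS cells stably expressing human melanocortin 4 receptor (MC4R) / Dosing: 6.5 µM / Timing: compound 30 min, challenge 1 h, detection 1 h / Measured by: Eu-cAMP/anti-cAMP TR-FRET, emission 671 nm / Replicates: singlicate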
Rev-erbA mod = modulators of Rev-erb alpha DNA binding, primary screen, biochemical, FITC-DNA, fluorescence polarization, uHTS. Nuclear receptor subfamily 1 group D member 1 (Homo sapiens), P20393. Rev-erbα–FITC-DNA binding, 90 min. activity, % at 10 µM. hit rate 0.79% among 370,000. AID 1259318, 2017;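 active = activity above about 14%, limit read from the data; passing the limit was not always enough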;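 note: 0% = DMSO wells with 35 nM protein and 100% = DMSO wells with 750 nM protein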
PG9 Ab binder = binders of HIV-1 gp120 antibody PG9, primary screen, biochemical, TR-FRET | HIV-1 gp120 / PG9 antibody interaction | TR-FRET gp120-PG9 antibody binding | inhibition, % at 6.7 µM | hit rate 0.43% among 360,000 | AID 624416, 2012; in the data active = inhibition above about 8.5%
NTR1 ag = agonists of human NTR1, primary screen, imaging, U2OS cells, beta-arrestin-GFP, high content. Neurotensin receptor type 1 (Homo sapiens), P30989. NTR1-U2OS beta-arrestin-GFP spot imaging, agonist mode. activation, % at 20 µM. hit rate 0.17% among 330,000;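 active = activation at or above 40% of the spot to cytoplasm intensity ratio, with at least 20 cells analyzed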;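 note: 0% = DMSO without peptide and 100% = 100 nM NTR1 peptide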
Target sequence (P30989 whole entry, looked up): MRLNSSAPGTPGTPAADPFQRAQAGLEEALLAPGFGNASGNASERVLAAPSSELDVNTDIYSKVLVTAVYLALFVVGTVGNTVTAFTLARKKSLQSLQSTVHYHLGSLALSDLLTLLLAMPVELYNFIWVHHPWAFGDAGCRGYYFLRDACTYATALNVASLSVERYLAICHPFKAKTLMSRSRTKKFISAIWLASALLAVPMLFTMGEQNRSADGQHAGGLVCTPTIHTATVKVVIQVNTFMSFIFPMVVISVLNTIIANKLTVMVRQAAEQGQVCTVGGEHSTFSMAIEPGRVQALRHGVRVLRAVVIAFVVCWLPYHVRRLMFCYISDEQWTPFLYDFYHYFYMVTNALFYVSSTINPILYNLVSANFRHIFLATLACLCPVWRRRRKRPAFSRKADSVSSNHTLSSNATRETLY
PG9 binder conf = binders of anti-gp120 antibody PG9, confirmation, biochemical, TR-FRET; shares compounds with PG9 Ab binder; TR-FRET PG9 antibody binding; inhibition, % at 6.7 µM; hit rate 90% among 1,500; in the data active = inhibition above about 9%
PGV04 Ab binding = binders of control antibody PGV04, counter-screen for PG9 antibody binder project, biochemical, TR-FRET, distinct HIV envelope site; shares compounds with PG9 Ab binder; TR-FRET PGV04 antibody-gp120 binding; inhibition, % at 6.7 µM; hit rate 95% among 1,500; in the data active = inhibition above about 9.5%
An asterisk follows results filed as active. A selection: hits, their analogues and other compounds. The true share with any hit is near 2.5%.

What do the screens show for `Cc1ccc(-c2noc(-c3cccs3)n2)cc1`?
MC4R ag barr: 1; MC4R antagonist: 7; Rev-erbA mod: 8; PG9 Ab binder: 8.8*; NTR1 ag: 4; PG9 binder conf: 26*; PGV04 Ab binding: 28*

How did COC(=O)CSc1ccc2nnc(-c3ccc(OC)c(OC)c3)n2n1 do in these assays?
MC4R ag barr: -1; MC4R antagonist: -21; Rev-erbA mod: -2; PG9 Ab binder: -2; NTR1 ag: -1

What do the screens show for `COc1ccc(C2C(C(=O)c3ccc(C)o3)=C(O)C(=O)N2Cc2cccnc2)cc1` (stereo not drawn)?
MC4R ag barr: -1; MC4R antagonist: 7; Rev-erbA mod: 2; PG9 Ab binder: 13*; NTR1 ag: -1; PG9 binder conf: 23*; PGV04 Ab binding: 29*

Results for COc1ccc(C=O)cc1Cn1c(=O)n(CCC(=O)NCc2ccco2)c(=O)c2sccc21 ?
MC4R ag barr: -1; MC4R antagonist: 12; Rev-erbA mod: -4; PG9 Ab binder: 14*; NTR1 ag: 0; PG9 binder conf: 7; PGV04 Ab binding: 17*

Results for Cc1nc(SCC(=O)NC(C)c2ccccc2)c2oc3ccccc3c2n1 (stereo not drawn) ?
MC4R ag barr: 0; MC4R antagonist: 5; Rev-erbA mod: 14; PG9 Ab binder: 15*; NTR1 ag: 1; PG9 binder conf: 5; PGV04 Ab binding: 9.6*

Results for CCOC(=O)c1cc(-c2ccc(C)cc2)nc2nc(SC)[nH]c(=O)c12 ?
MC4R ag barr: 3; MC4R antagonist: -2; Rev-erbA mod: 1; PG9 Ab binder: 24*; NTR1 ag: 9; PG9 binder conf: 33*; PGV04 Ab binding: 34*

What do the screens show for `O=C(Nc1nc2c(Br)cc(Br)cc2c(=O)s1)C1CCC1`?
MC4R ag barr: -2; MC4R antagonist: 2; Rev-erbA mod: 2; PG9 Ab binder: 10*; NTR1 ag: 1; PG9 binder conf: 18*; PGV04 Ab binding: 20*

How did O=C(CSc1nnc(-c2ccccc2)n1-c1ccc(Cl)cc1)c1ccc(Cl)cc1 do in these assays?
Rev-erbA mod: 2

Results for CC(=O)c1sc(Nc2ccccn2)nc1C ?
MC4R ag barr: -1; MC4R antagonist: 8; Rev-erbA mod: 0; PG9 Ab binder: 30*; NTR1 ag: 0; PG9 binder conf: 38*; PGV04 Ab binding: 51*

What do the screens show for `Cc1ccc(-c2cc(-c3ccccc3)c(C#N)c(Br)n2)cc1`?
MC4R ag barr: -1; MC4R antagonist: 9; Rev-erbA mod: 13; PG9 Ab binder: 1; NTR1 ag: 2

Results for O=C(Cc1c[nH]c2ccccc12)Nc1ccc(Nc2cccnc2)c(-c2cc(F)cc(F)c2)c1 ?
Rev-erbA mod: 3; PG9 Ab binder: -1

How did O=C(Nc1cccc(Cl)c1Cl)C1CCN(c2ncccn2)CC1 do in these assays?
MC4R ag barr: -2; MC4R antagonist: 5; Rev-erbA mod: 4; PG9 Ab binder: 9.2*; NTR1 ag: 2; PG9 binder conf: 13*; PGV04 Ab binding: 14*

How did O=C(Nc1nc2c(Br)cccc2s1)c1ccc2c(c1)OCCO2 do in these assays?
Rev-erbA mod: -2

How did C=CCN1C(=O)[C@H](CC(=O)N2CCN(C(=O)c3ccco3)CC2)[C@@]2(C(=O)OCC)CCCC=C12 do in these assays?
Rev-erbA mod: 4

How did COc1ccc(F)cc1-c1cc(C(C)=O)c2n(c1=O)CCC2 do in these assays?
Rev-erbA mod: -3

Results for CC(=O)c1sc2nc(SCC(=O)NCCc3ccccc3)[nH]c(=O)c2c1C ?
MC4R ag barr: 2; MC4R antagonist: 1; Rev-erbA mod: -3; PG9 Ab binder: 36*; NTR1 ag: 0; PG9 binder conf: 37*; PGV04 Ab binding: 42*

Results for CCOC(=O)c1cnc2c(Cl)cc(Cl)cc2c1NCCOCCO ?
MC4R ag barr: -1; MC4R antagonist: 3; Rev-erbA mod: -3; PG9 Ab binder: 13*; NTR1 ag: 0; PG9 binder conf: 9.7*; PGV04 Ab binding: 12*

What do the screens show for `O=C(COC(=O)c1cc2ccccc2cc1O)Nc1cccnc1Cl`?
MC4R ag barr: 4; MC4R antagonist: 9; Rev-erbA mod: 4; PG9 Ab binder: -2; NTR1 ag: 2

What do the screens show for `Cc1ccc(C(=O)c2cc(O)c(O)c([N+](=O)[O-])c2)cc1`?
Rev-erbA mod: 4

Results for F[B-](F)(F)c1cncnc1 ?
Rev-erbA mod: 4; PG9 Ab binder: 1

Results for Cc1ccc(C(=O)c2c(C)oc3c2C(=O)C(=O)c2ccccc2-3)cc1 ?
MC4R ag barr: 2; MC4R antagonist: -6; NTR1 ag: 13

How did CCCCOc1ccc(-c2c(C(=O)Nc3ccccc3)c(C)[nH]c(=S)c2C#N)cc1 do in these assays?
MC4R ag barr: 1; MC4R antagonist: 20; Rev-erbA mod: 3; PG9 Ab binder: 60*; NTR1 ag: 3; PG9 binder conf: 5; PGV04 Ab binding: 6

What do the screens show for `COc1cccc(OCC(O)CN2CCC(CN3C(=O)c4cccc5cccc(c45)C3=O)CC2)c1` (stereo not drawn)?
MC4R ag barr: 2; MC4R antagonist: 14; Rev-erbA mod: 0; PG9 Ab binder: 0; NTR1 ag: 3

What do the screens show for `CCn1c2ccccc2c2cc(C=NNC(=O)c3cc(-c4ccc(OC)cc4)n[nH]3)ccc21`?
Rev-erbA mod: -7

How did CC1(C)Oc2ccc3ccc(=O)oc3c2C(N2CCCCC2)C1O (stereo not drawn) do in these assays?
MC4R ag barr: 0; MC4R antagonist: 4; Rev-erbA mod: -5; PG9 Ab binder: 11*; NTR1 ag: -1; PG9 binder conf: 7; PGV04 Ab binding: 9.2*
